The record followed here is ChEMBL document CHEMBL4765320, “Identification and optimization of piperine analogues as neuroprotective agents for the treatment of Parkinson's disease via the activation of Nrf2/keap1 pathway” (Eur J Med Chem, 2020).

Calls of active or inactive are those of the source. The rule behind the calls is not given here.

The subject of assay [1] is PC-12. The assay can be described thus: Inhibition of H202-induced apoptosis in rat PC-12 cells assessed as necrotic cells at 12.5 uM after 24 hrs by Annexin-V-FITC/PI-staining based flow cytometric analysis (reference value: 0.33%). Type of assay: functional. Details: scale not given: the % may be the effect or the level left. The method, boiled down:
(§1)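 PC12 cells seeded 2 × 10⁵/well for 24 h, pretreated 24 h with 12.5, 25, 50 or 100 µM compound, then given fresh medium containing 650 µM H2O2. Harvested cells washed in binding buffer, stained 5 min with Annexin V-FITC/PI, analysed by flow cytometry.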

Assay [2] has as its system PC-12. The assay can be described thus: Inhibition of H202-induced apoptosis in rat PC-12 cells assessed as early apoptotic cells at 12.5 uM after 24 hrs by Annexin-V-FITC/PI-staining based flow cytometric analysis (reference value: 15.16%). Type of assay: functional. The arrangement: scale not given: the % may be the effect or the level left. The method, boiled down: as §1

Assay [3] relates to Mus musculus. The assay is described as follows: Neuroprotective activity in lesioned C57BL/6 mouse model of Parkinson's disease assessed as increase in time spent on rotarod at 100 mg/kg, po administered for 2 week after MPTP stimulation by rotarod test. The conditions noted are these: time 2 weeks. Type of assay: functional. Summed up:
(§2)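 Male 10-week-old C57BL/6 mice (20–23 g), n = 6/group. Prophylactic: oral compound (50 or 100 mg/kg in saline) 2 weeks, then MPTP-HCl 25 mg/kg i.p. in week 3. Therapeutic: MPTP-HCl 25 mg/kg i.p. 1 week, then oral 100 mg/kg 2 weeks. Saline vehicle. Pole/rotarod training last 3 days; TH immunohistochemistry on SNpc and striatum.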
On the technique in general: In the rotarod test animals must keep their balance on a rotating rod.

For assay [4], the system named is PC-12. The assay is described as follows: Cytoprotection activity against H2O2-induced rat PC12-shNT cell assessed as cell viability at 12.5 to 100 uM pretreated for 24 hrs followed by H2O2 challenge and measured after 24 hrs by MTT assay. Type of assay: functional, cell-based. The note with it: dose 12.5-100 µM, time 48.0 hrs. Summed up:
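PC12 lines made by lentiviral shRNA against rat Nrf2 (shNrf2-2) or scrambled control (shNT), selected with 0.5 mg/mL G418, knockdown confirmed by Western blot. Pretreated 24 h with 12.5, 25.0, 50.0 or 100 µM compound, then H2O2 for 24 h; viability by MTT; mean ± SD, three independent experiments.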

The test system of assay [5] is PC-12. The assay can be described thus: Inhibition of H2O2-induced reactive oxygen species production in rat PC-12 cells assessed as ROS accumulation at 100 uM measured after pretreated for 24 hrs followed by H2O2 challenge and measured after 24 hrs by DCFH-DA probe based flow cytometry. The assay is classed as functional, cell-based. Summed up: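 PC12 cells seeded 1 × 10⁴/well, pretreated 24 h with 12.5–100 µM compound, then 300 µM H2O2 for 24 h. Rinsed, loaded with DCFH-DA (1:1000 in serum-free medium) 15 min at room temperature in the dark, washed; fluorescence read by microscopy, plate reader ([…]) and flow cytometry; three independent experiments.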
Background: Flow cytometry measures light scatter and fluorescence of single cells or particles in a stream.

Assay [6] concerns Mus musculus. The assay can be described thus: Neuroprotective activity against lesioned C57BL/6 mouse model of Parkinson's disease assessed as increase in expression of HO-1 and NQO1 at 50 to 100 mg/kg , po administered for 2 week before MPTP stimulation by western blotting assays. The note with it: Brain, dose 50-100 mg/kg, time 2.0 weeks. The assay is classed as functional, organism-based. On the technique in general: A western blot detects proteins with antibodies after separation by electrophoresis.

Assay [7] addresses T1, Nuclear factor erythroid 2-related factor 2 (Rattus norvegicus) (UniProt O54968).
T1 sequence (whole entry): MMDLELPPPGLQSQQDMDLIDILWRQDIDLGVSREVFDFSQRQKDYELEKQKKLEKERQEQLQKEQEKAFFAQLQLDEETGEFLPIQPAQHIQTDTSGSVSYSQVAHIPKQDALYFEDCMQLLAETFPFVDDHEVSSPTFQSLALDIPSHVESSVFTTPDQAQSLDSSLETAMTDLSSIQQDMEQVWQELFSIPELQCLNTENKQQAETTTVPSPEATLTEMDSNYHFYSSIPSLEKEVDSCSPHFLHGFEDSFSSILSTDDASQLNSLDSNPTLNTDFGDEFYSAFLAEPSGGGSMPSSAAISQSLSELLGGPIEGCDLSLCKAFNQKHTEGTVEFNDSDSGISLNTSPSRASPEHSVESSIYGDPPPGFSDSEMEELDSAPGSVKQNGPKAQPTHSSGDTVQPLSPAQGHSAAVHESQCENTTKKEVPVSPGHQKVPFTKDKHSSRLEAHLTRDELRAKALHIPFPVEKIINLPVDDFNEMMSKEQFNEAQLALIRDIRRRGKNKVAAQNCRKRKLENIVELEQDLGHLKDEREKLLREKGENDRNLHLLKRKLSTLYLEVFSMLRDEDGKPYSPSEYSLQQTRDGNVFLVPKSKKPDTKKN
The assay is described as follows: Induction of Nrf2 nuclear translocation in rat PC-12 cells assessed as Nrf2 accumulation in nucleus at 25 uM measured after 4 to 8 hrs by immunofluorescence analysis. The assay is classed as cell-based. The note with it: filed as activator, time 4-8 hrs. Summed up: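 PC12 cells exposed to 25 µM compound for 0, 4, 6 and 8 h; fixed in cold methanol (−20 °C, 20 min), anti-Nrf2 overnight, Dylight 594 secondary (1:500, 1 h), DAPI nuclear counterstain; imaged by fluorescence microscopy.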

The test system of assay [8] is PC-12. The assay can be described thus: Inhibition of H202-induced apoptosis in rat PC-12 cells assessed as viable cells at 12.5 uM after 24 hrs by Annexin-V-FITC/PI-staining based flow cytometric analysis (reference value: 52.01%). Type of assay: functional. The note with it: read-out: Activity. Summed up:
as §1

Assay [9] has as its system Mus musculus. The assay can be described thus: Neuroprotective activity in lesioned C57BL/6 mouse model of Parkinson's disease assessed as increase in time spent on rotarod at 50 mg/kg, po administered for 2 week before MPTP stimulation by rotarod test. Type of assay: functional. The note with it: time 2 weeks. The method, boiled down: as §2
The subject of assay [10] is PC-12. The assay can be described thus: Inhibition of H202-induced apoptosis in rat PC-12 cells assessed as viable cells at 100 uM after 24 hrs by Annexin-V-FITC/PI-staining based flow cytometric analysis (reference value: 52.01%). The assay is classed as functional. The note with it: read-out: Activity. Summed up:
as §1

Assay [11] addresses T2, Nuclear factor erythroid 2-related factor 2 (Homo sapiens) (UniProt Q16236).
T2 sequence (whole entry): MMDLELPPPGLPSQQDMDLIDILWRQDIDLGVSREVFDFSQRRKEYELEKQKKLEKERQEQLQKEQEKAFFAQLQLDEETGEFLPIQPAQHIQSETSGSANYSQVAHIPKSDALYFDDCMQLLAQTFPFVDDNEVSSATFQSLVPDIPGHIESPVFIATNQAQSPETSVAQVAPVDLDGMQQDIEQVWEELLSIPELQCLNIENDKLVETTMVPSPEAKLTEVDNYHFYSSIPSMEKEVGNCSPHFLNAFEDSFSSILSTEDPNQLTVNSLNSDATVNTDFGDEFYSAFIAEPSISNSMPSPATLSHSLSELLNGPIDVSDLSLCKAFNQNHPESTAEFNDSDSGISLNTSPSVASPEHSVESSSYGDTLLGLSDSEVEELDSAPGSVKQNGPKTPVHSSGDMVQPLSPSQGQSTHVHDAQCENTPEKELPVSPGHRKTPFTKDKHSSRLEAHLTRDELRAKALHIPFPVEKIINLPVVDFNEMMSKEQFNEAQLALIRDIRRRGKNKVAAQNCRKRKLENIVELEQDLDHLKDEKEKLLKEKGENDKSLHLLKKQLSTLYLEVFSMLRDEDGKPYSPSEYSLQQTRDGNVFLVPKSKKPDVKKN
The assay is described as follows: Activation of Nrf2 in human HepG2-ARE-C8 cells assessed as fold change at 12.5 uM measured after 12 hrs by luciferase reporter gene assay relative to control. The note with it: filed as activator. Type of assay: cell-based.

Consider `COc1ccccc1/C=C/C=C/C(=O)N1CCCCC1`, for which the Activity turned out to be 0.3% in assay [1] and 12.26% in assay [2]. The Time in assay [3] amounted to 189.5 s; in assay [9] it was 253.7 s. The result in assay [4], in assay [6] and in assay [7] was Active. Further, the result in [5] was inactive. Also, the viability at 12.5 µM in [8] was 61.4%. In addition, the viability at 100 µM in assay [10] is 58%. Besides, the fold change (FC) in assay [11] came out at 3.
